The source of these data is PubChem BioAssay AID602285 (Broad Institute, 2012).

For orientation: AC50 means the concentration at which the activity in the assay is half-maximal.

The source made the active and inactive calls.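 The calls were made as follows: active = AC50 at or below twice the top valid dose for that sample, with falling signal; inconclusive = flat curve with inhibition of 30 to 70%, or poor fit; inactive = activity in the wrong direction, plus the rest.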

Scavenger receptor class B member 1 (Mus musculus), sequence (Q61009 whole entry, looked up): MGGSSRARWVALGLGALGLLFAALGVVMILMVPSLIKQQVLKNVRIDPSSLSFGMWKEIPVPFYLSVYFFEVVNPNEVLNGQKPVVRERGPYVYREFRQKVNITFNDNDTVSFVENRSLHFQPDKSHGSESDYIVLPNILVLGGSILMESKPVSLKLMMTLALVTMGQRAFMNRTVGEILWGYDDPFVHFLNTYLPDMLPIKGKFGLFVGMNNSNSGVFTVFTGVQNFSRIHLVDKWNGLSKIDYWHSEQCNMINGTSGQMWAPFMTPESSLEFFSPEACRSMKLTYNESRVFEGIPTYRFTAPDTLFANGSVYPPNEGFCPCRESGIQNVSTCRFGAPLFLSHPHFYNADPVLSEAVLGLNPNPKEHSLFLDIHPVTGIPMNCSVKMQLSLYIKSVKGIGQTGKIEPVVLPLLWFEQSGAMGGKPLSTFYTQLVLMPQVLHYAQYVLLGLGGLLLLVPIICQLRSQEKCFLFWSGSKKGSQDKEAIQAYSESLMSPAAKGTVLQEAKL

One test concerns the target Scavenger receptor class B member 1 (Mus musculus) (UniProt Q61009). In words: inhibitors of HDL uptake via mouse SR-BI, dose response, ldlA[mSR-BI] CHO cells, fluorescence plate reader, dry powder, set 8 (AID 602285). The note with it: DiI-HDL uptake fluorescence, 3 h. A digest of the protocol:
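Test system: CHO ldlA cells overexpressing mouse SR-BI | Compound dosing: Pin-transferred compounds, dose series | Technique: Washed-cell DiI fluorescence, ex 550/em 595 nm | Schedule: Overnight cell plating, then 3 h compound and DiI-HDL exposure at 37 °C | Probe or stimulus: DiI-labelled HDL, 10 µg protein/mL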
Regarding `C[C@H](CO)N1C[C@H](C)[C@H](CN(C)CC2CCCCC2)Oc2c(NS(=O)(=O)c3cn(C)cn3)cccc2C1=O`, the AC50 is > 70 µM (inactive).
With `COc1ccc(NC(=O)Nc2ccc3c(c2)C(=O)N([C@H](C)CO)C[C@@H](C)[C@H](CN(C)S(=O)(=O)c2ccc(Cl)cc2)O3)cc1`, the AC50 is 0.304 µM.
Still for that read-out and setting: for `C[C@@H]1CN([C@@H](C)CO)C(=O)c2cc(NC(=O)NC3CCCCC3)ccc2O[C@H]1CN(C)Cc1ccncc1` the value was 10.7 µM; for `CO[C@H]1CN(C)C(=O)c2cc(NC(=O)c3ccccc3F)ccc2OC[C@@H](C)N(C(C)=O)C[C@@H]1C`, > 70 µM (inactive).
Consider `Cc1noc(C)c1NC(=O)Nc1ccc2c(c1)C(=O)N([C@H](C)CO)C[C@@H](C)[C@H](CN(C)S(=O)(=O)c1ccc(Cl)cc1)O2`, for which the AC50 was 7.1 µM.
Take `C[C@@H]1CN([C@@H](C)CO)C(=O)Cc2cc(NS(C)(=O)=O)ccc2O[C@@H]1CN(C)Cc1ccc(C(F)(F)F)cc1`: the concentration at half-maximal activity (AC50) was 22.3 µM.
`C[C@@H]1CN([C@H](C)CO)C(=O)c2cc(NC(=O)CCCCCC(=O)Nc3ccccc3N)ccc2O[C@H]1CN(C)S(=O)(=O)c1ccc(Cl)cc1`: the AC50 is 0.563 µM.
Consider `C[C@@H]1CN([C@H](C)CO)C(=O)c2cc(NC(=O)Cc3cn(C)c4ccccc34)ccc2O[C@H]1CN(C)C(=O)Nc1ccc2c(c1)OCO2`, for which the half-maximal activity concentration (AC50) was 4.6 µM.
`C[C@@H]1CN([C@H](C)CO)C(=O)c2cc(NC(=O)Cc3cn(C)c4ccccc34)ccc2O[C@H]1CN(C)S(=O)(=O)c1cn(C)cn1`: the AC50 is 6.39 µM.
As for `C[C@@H]1CN([C@@H](C)CO)C(=O)Cc2cc(N(C)C)ccc2O[C@@H]1CN(C)Cc1ccc(C(=O)O)cc1`, the concentration at half-maximal activity (AC50) was 34.4 µM.
For `Cc1noc(C)c1NC(=O)N(C)C[C@@H]1Oc2ccc(NC(=O)Cc3cn(C)c4ccccc34)cc2C(=O)N([C@H](C)CO)C[C@H]1C`, the AC50 was 6.97 µM.
As for `C[C@@H]1CN([C@H](C)CO)C(=O)c2cc(NC(=O)Cc3cn(C)c4ccccc34)ccc2O[C@H]1CN(C)CC1CCCCC1`, the AC50 was 9.24 µM.
On to `C[C@@H]1CN([C@H](C)CO)C(=O)c2cc(NC(=O)Nc3ccc4c(c3)OCO4)ccc2O[C@H]1CN(C)S(=O)(=O)c1ccc(Cl)cc1`, for which the AC50 was 0.856 µM.
On the same count and under the same terms, for `C[C@H]1CN([C@@H](C)CO)C(=O)c2cc(NC(=O)Cc3cn(C)c4ccccc34)ccc2O[C@@H]1CN(C)S(=O)(=O)c1ccc(Cl)cc1` the value was 17.4 µM; for `C[C@@H]1CN([C@@H](C)CO)C(=O)Cc2cc(NC(=O)CCCN(C)C)ccc2O[C@H]1CN(C)Cc1ccncc1`, > 70 µM (inactive); for `C[C@@H]1CN([C@H](C)CO)C(=O)c2cc(NC(=O)CCC(F)(F)F)ccc2O[C@H]1CN(C)S(=O)(=O)c1ccc(Cl)cc1`, 0.258 µM.

The test is the same for the next values; noted with them: DiI-HDL uptake fluorescence, 3 h, at 11 µM (top of the series).
Regarding `C[C@@H]1CN([C@H](C)CO)C(=O)c2cc(NC(=O)Cc3cn(C)c4ccccc34)ccc2O[C@H]1CN(C)Cc1ccc(Cl)c(Cl)c1`, the “activity change, negative = inhibition” value was “inactive”.

The test is the same for the next values; noted with them: DiI-HDL uptake fluorescence, 3 h, at 35 µM (top of the series).
Consider `Cc1ccc(S(=O)(=O)Nc2ccc3c(c2)C(=O)N([C@H](C)CO)C[C@@H](C)[C@H](CN(C)S(=O)(=O)c2ccc(Cl)cc2)O3)cc1`, for which the “activity change, negative = inhibition” value was “inactive”.
On to `CO[C@H]1CN(C)C(=O)c2ccc(NC(=O)C3CCCC3)cc2OC[C@@H](C)N(C(=O)CC2CC2)C[C@@H]1C`, for which the “activity change, negative = inhibition” value is “inactive”.
Take `C[C@@H]1CN([C@H](C)CO)C(=O)c2cc(NC(=O)Cc3cn(C)c4ccccc34)ccc2O[C@H]1CN(C)Cc1ccc(-c2ccccc2)cc1`: the “activity change, negative = inhibition” value is “inactive”.
The same measure, in the same setting: the same measure for `C[C@@H]1CN([C@H](C)CO)C(=O)c2cc(NC(=O)Cc3cn(C)c4ccccc34)ccc2O[C@H]1CN(C)Cc1ccc(Oc2ccccc2)cc1`: “inactive”.
As to `CNC[C@@H]1OCCCC[C@@H](C)Oc2ccc(NS(=O)(=O)c3ccc(Cl)cc3)cc2C(=O)N([C@H](C)CO)C[C@H]1C`, the “activity change, negative = inhibition” value was “inactive”.
Turning to `Cc1noc(C)c1S(=O)(=O)N(C)C[C@H]1Oc2c(NC(=O)c3nc4ccccc4s3)cccc2C(=O)N([C@H](C)CO)C[C@H]1C`, the “activity change, negative = inhibition” value was “inactive”.
